Assays:
Yersinia pestis [1] = assay: Inhibition of Yersinia pestis protein tyrosine phosphatase at 100 uM
Summary of the method: (§1)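 Single-concentration percent inhibition screen with p-NPP substrate, 2.9 mM for Yersinia PTP and 2.0 mM for PTP1B. Buffer was 50 mM 3,3-dimethylglutarate pH 7.0 with 1 mM EDTA, 50 mM NaCl and 10% DMSO, at room temperature. Initial hydrolysis rates were read at 405 nm from 10 to 130 s.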

[2] = Inhibition of Yersinia pestis protein tyrosine phosphatase 1B
Summary of the method: (§2)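 p-NPP hydrolysis at room temperature in 50 mM 3,3-dimethylglutarate pH 7.0, 1 mM EDTA, 50 mM NaCl, 10% DMSO. Substrate was held at Km: Yersinia PTP 2.9, PTP1B 2.0, TCPTP 2.1, CD45 7.0 mM. Initial rates came from absorbance at 405 nm, 10–130 s after mixing. IC50 was obtained by Dixon analysis.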

[3] = Inhibition of Yersinia pestis protein tyrosine phosphatase; summary of the method: as §2
Yersinia pestis [4] = assay: Inhibition of Yersinia pestis protein tyrosine phosphatase at 10 uM; summary of the method: as §1
[5] = Inhibition of Yersinia pestis protein tyrosine phosphatase CD45; summary of the method: as §2
[6] = Inhibition of Yersinia pestis Protein tyrosine phosphatase TC; summary of the method: as §2

Structure (SMILES) | inhibition (Yersinia pestis [1]) | IC50 [2] | IC50 [3] | inhibition (Yersinia pestis [4]) | IC50 [5] | IC50 [6]
C#Cc1cccc(C#C)c1 | > 60% | – | – | – | – | –
O=C(O)C(=O)c1ccc(-n2cc(-c3cccc(-c4cn(-c5ccc(C(=O)C(=O)O)cc5)nn4)c3)nn2)cc1 | – | 77 µM | 25 µM | – | – | –
C#Cc1ccc(-c2ccccc2)cc1 | > 60% | – | – | – | – | –
COc1ccc2cc(-c3cn(C[C@H](Cc4c[nH]c5ccccc45)NC(=O)c4cn(-c5ccc(C(=O)C(=O)O)cc5)nn4)nn3)ccc2c1 | – | 5.7 µM | 2.1 µM | > 60% | 16.8 µM | 2.6 µM
C#Cc1ccc(C#C)cc1 | > 60% | – | – | – | – | –
O=C(O)C(=O)c1ccc(-n2cc(C(=O)N[C@H](CO)Cc3c[nH]c4ccccc34)nn2)cc1 | – | 500 µM | 58 µM | – | – | –
O=C(O)C(=O)c1ccc(-n2cc(C(=O)N[C@@H](Cc3c[nH]c4ccccc34)Cn3cc(-c4ccc(-c5cn(C[C@H](Cc6c[nH]c7ccccc67)NC(=O)c6cn(-c7ccc(C(=O)C(=O)O)cc7)nn6)nn5)cc4)nn3)nn2)cc1 | – | 2.1 µM | 0.55 µM | > 60% | 8.4 µM | 0.71 µM
O=C(O)C(=O)c1ccc(-n2cc(C(=O)N[C@@H](Cc3c[nH]c4ccccc34)Cn3cc(-c4cccc(-c5cn(C[C@H](Cc6c[nH]c7ccccc67)NC(=O)c6cn(-c7ccc(C(=O)C(=O)O)cc7)nn6)nn5)c4)nn3)nn2)cc1 | – | 4.1 µM | 1.3 µM | > 60% | 8.5 µM | 1.8 µM
C#CC(=O)N[C@H](CO)Cc1c[nH]c2ccccc12 | > 60% | – | – | – | – | –
Cc1ccc(S(=O)(=O)c2cn(C[C@H](Cc3c[nH]c4ccccc34)NC(=O)c3cn(-c4ccc(C(=O)C(=O)O)cc4)nn3)nn2)cc1 | – | 7.4 µM | 2.1 µM | > 60% | 15.8 µM | 2.6 µM
O=C(O)C(=O)c1ccc(-n2cc(-c3ccc(-c4ccccc4)cc3)nn2)cc1 | – | 84 µM | 45 µM | – | – | –

Source: ChEMBL document CHEMBL1144498, “A two stage click-based library of protein tyrosine phosphatase inhibitors” (Bioorg Med Chem, 2007)
